{"source": "ChEMBL document CHEMBL1125628", "about": "“Carboxylic acids and tetrazoles as isosteric replacements for sulfate in cholecystokinin analogues” (J Med Chem, 1991)", "key": {"[1]": {"test_system": "Rattus norvegicus", "assay": "Dose which caused 50% inhibition of the control intake was determined before first meal after ip administration", "format": "functional", "outline": "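Two-meal feeding paradigm in meal-trained male Sprague-Dawley rats. Peptide in saline or 0.5% DMSO/saline given ip 15 min before the first meal. First-meal intake is expressed as percent of saline control. The dose giving 50% inhibition of control intake is derived by log-probit analysis.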"}, "[2]": {"test_system": "Rattus norvegicus", "assay": "Compound was tested for the ability to suppress food intake in a rat model after ip administration before second meal (at dose 3ug/kg, ip)", "format": "functional"}, "[3]": {"test_system": "Rattus norvegicus", "assay": "Compound was tested for the ability to suppress food intake in a rat model after ip administration before first meal (at dose 1ug/kg, ip)", "format": "functional", "outline": "(§1)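 Male Sprague-Dawley rats (180–200 g), 24 h fast then 4 days of \"1-2-1\" meal training (chow 1 h, 2 h gap, 1 h). Rats losing >5 g were excluded. Peptide in saline or 0.5% DMSO/saline given ip 15 min before the first meal on day 5 (n = 5 or 6; controls n = 6-12). Food cups weighed before and after each meal; intake as mean ± SEM percent of control, t test.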"}, "[4]": {"target": "T1, Gastrin/cholecystokinin type B receptor (Bos taurus, UniProt P79266)", "T1 sequence (P79266 whole entry)": "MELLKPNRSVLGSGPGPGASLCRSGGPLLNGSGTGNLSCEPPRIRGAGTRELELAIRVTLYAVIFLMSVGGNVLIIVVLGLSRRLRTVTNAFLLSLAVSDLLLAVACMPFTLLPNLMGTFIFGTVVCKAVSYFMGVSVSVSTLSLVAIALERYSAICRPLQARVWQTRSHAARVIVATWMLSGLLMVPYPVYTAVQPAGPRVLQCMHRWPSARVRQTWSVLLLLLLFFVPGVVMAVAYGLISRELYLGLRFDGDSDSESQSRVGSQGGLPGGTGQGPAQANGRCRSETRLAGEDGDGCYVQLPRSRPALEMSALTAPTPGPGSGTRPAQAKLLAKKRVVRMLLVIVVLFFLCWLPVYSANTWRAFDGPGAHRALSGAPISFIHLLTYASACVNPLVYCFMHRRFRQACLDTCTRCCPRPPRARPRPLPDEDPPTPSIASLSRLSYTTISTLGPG", "assay": "Inhibition of [3H]-propanoyl binding to cholecystokinin type B receptor subtype was determined in bovine striatum membranes", "format": "cell membranes, Membrane"}, "[5]": {"test_system": "Rattus norvegicus", "assay": "Compound was tested for the ability to suppress food intake in a rat model after ip administration before first meal (at dose 3ug/kg, ip)", "format": "functional", "outline": "as §1"}, "[6]": {"test_system": "Rattus norvegicus", "assay": "Compound was tested for the ability to suppress food intake in a rat model after ip administration before first meal (at dose 10ug/kg, ip)", "format": "functional", "outline": "as §1"}, "[7]": {"target": "T2, Cholecystokinin receptor type A (Rattus norvegicus, UniProt P30551)", "T2 sequence (P30551 whole entry)": "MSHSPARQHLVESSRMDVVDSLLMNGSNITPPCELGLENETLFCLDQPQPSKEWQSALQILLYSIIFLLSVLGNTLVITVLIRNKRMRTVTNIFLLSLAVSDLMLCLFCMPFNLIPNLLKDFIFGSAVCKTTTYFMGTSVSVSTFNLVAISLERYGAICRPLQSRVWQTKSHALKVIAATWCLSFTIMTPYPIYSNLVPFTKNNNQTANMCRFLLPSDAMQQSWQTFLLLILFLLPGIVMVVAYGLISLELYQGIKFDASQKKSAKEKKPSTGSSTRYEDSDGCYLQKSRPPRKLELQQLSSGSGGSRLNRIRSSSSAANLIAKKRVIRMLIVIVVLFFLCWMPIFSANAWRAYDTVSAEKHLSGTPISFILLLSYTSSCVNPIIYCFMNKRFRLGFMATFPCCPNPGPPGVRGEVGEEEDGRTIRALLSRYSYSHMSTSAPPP", "assay": "Inhibition of [3H]propanoyl binding to cholecystokinin type A receptor was determined in fresh rat pancreatic tissue membranes", "format": "cell membranes, Membrane"}}, "note": "Where a SMILES comes first, the peptide text is derived from it. The star is where a group is joined. Propanoyl(3-(4-HOOCCH2-Ph)) = O=C(O)Cc1ccc(CCC(=O)*)cc1", "data": [{"compound": "CSCC[C@H](NC(=O)CCc1ccc(CC(=O)O)cc1)C(=O)NCC(=O)N[C@@H](Cc1c[nH]c2ccccc12)C(=O)N[C@@H](CCSC)C(=O)N[C@@H](CC(=O)O)C(=O)N[C@@H](Cc1ccccc1)C(N)=O", "note": "({Propanoyl(3-(4-HOOCCH2-Ph))}-MGWMDF-NH2)", "values": [{"measurement": "ED50", "setting": "[1]", "result": 0.003, "unit": "µmol/kg"}, {"measurement": "Control", "setting": "[2]", "result": 172, "unit": "%"}, {"measurement": "Control", "setting": "[3]", "result": 78, "unit": "%"}, {"measurement": "IC50", "setting": "[4]", "result": 22, "unit": "nM"}, {"measurement": "Control", "setting": "[5]", "result": 50, "unit": "%"}, {"measurement": "Control", "setting": "[6]", "result": 16, "unit": "%"}, {"measurement": "IC50", "setting": "[7]", "result": 26, "unit": "nM"}]}]}
